From ChEMBL document CHEMBL1154150, “Synthesis and anticonvulsant activity of some new bishydrazones derived from 3,4-dipropyloxythiophene” (Eur J Med Chem, 2009)
The source made the active and inactive calls. The calls are words filed in the database; no cut-off is given here.

Legend:
Mus musculus [1] = assay: Neurotoxicity in CF1 mouse at 100 mg/kg, ip after 4 hrs by rotarod test; format: toxicity, organism-based; design: dose 100 mg/kg, route intraperitoneal; settings: in vivo
Method in brief: (§1)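 Rotorod neurotoxicity in male CF-1 mice (18–25 g) after i.p. compound in 0.5% methyl cellulose/water or PEG 200 at 30, 100 or 300 mg/kg; reported as number showing toxicity/number tested.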

Mus musculus [2] = assay: Neurotoxicity in CF1 mouse at 300 mg/kg, ip after 4 hrs by rotarod test; format: toxicity, organism-based; design: dose 300 mg/kg, route intraperitoneal; settings: in vivo; method in brief: as §1
Mus musculus [3] = assay: Anticonvulsant activity in CF1 mouse assessed as protection against 6 Hz electric shock-induced seizures at 100 mg/kg, ip after 0.25 hrs; format: functional, organism-based; design: dose 100 mg/kg
Method in brief: (§2)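 Male CF-1 albino mice (18–25 g), compound suspended in 0.5% methyl cellulose/water or PEG 200, given i.p.; four mice per time point (0.25, 0.5, 1.0, 2.0, 4 h) challenged via corneal electrodes at 6 Hz, 32 mA for 3 s, current eliciting psychomotor seizure in 97% of animals; reported as protected/tested.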

Mus musculus [4] = assay: Anticonvulsant activity in CF1 mouse assessed as protection against 6 Hz electric shock-induced seizures at 100 mg/kg, ip after 0.5 hrs; format: functional, organism-based; design: dose 100 mg/kg; method in brief: as §2
Mus musculus [5] = assay: Anticonvulsant activity in CF1 mouse assessed as protection against 6 Hz electric shock-induced seizures at 100 mg/kg, ip after 1 hr; format: functional, organism-based; design: dose 100 mg/kg; method in brief: as §2
Mus musculus [6] = assay: Anticonvulsant activity in CF1 mouse assessed as protection against 6 Hz electric shock-induced seizures at 100 mg/kg, ip after 2 hrs; format: functional, organism-based; design: dose 100 mg/kg; method in brief: as §2
Mus musculus [7] = assay: Anticonvulsant activity in CF1 mouse assessed as protection against 6 Hz electric shock-induced seizures at 100 mg/kg, ip after 4 hrs; format: functional, organism-based; design: dose 100 mg/kg; method in brief: as §2
Mus musculus [8] = assay: Anticonvulsant activity in CF1 mouse assessed as protection against maximal electroshock-induced seizures at 30 mg/kg, ip after 0.5 hrs; format: functional, organism-based; design: dose 30 mg/kg
Method in brief: (§3)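 Male CF-1 albino mice (18–25 g), dosed i.p. at 30, 100 or 300 mg/kg in 0.5% methyl cellulose/water or PEG 200 (0.01 ml/g); tested at intervals after dosing; protection = abolition of hind limb tonic extensor component of MES seizure; scored as protected/tested.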

Mus musculus [9] = assay: Anticonvulsant activity in CF1 mouse assessed as protection against maximal electroshock-induced seizures at 30 mg/kg, ip after 4 hrs; format: functional, organism-based; design: dose 30 mg/kg; method in brief: as §3
Mus musculus [10] = assay: Anticonvulsant activity in CF1 mouse assessed as protection against maximal electroshock-induced seizures at 100 mg/kg, ip after 0.5 hrs; format: functional, organism-based; design: dose 100 mg/kg; method in brief: as §3
Mus musculus [11] = assay: Anticonvulsant activity in CF1 mouse assessed as protection against maximal electroshock-induced seizures at 100 mg/kg, ip after 4 hrs; format: functional, organism-based; design: dose 100 mg/kg; method in brief: as §3
Mus musculus [12] = assay: Anticonvulsant activity in CF1 mouse assessed as protection against maximal electroshock-induced seizures at 300 mg/kg, ip after 0.5 hrs; format: functional, organism-based; design: dose 300 mg/kg; method in brief: as §3
Mus musculus [13] = assay: Anticonvulsant activity in CF1 mouse assessed as protection against maximal electroshock-induced seizures at 300 mg/kg, ip after 4 hrs; format: functional, organism-based; design: dose 300 mg/kg; method in brief: as §3
Mus musculus [14] = assay: Anticonvulsant activity in CF1 mouse assessed as protection against subcutaneous metrazole-induced seizures at 30 mg/kg, ip after 0.5 hrs; format: functional, organism-based; design: dose 30 mg/kg
Mus musculus [15] = assay: Anticonvulsant activity in CF1 mouse assessed as protection against subcutaneous metrazole-induced seizures at 30 mg/kg, ip after 4 hrs; format: functional, organism-based; design: dose 30 mg/kg
Mus musculus [16] = assay: Anticonvulsant activity in CF1 mouse assessed as protection against subcutaneous metrazole-induced seizures at 100 mg/kg, ip after 0.5 hrs; format: functional, organism-based; design: dose 100 mg/kg
Mus musculus [17] = assay: Anticonvulsant activity in CF1 mouse assessed as protection against subcutaneous metrazole-induced seizures at 100 mg/kg, ip after 4 hrs; format: functional, organism-based; design: dose 100 mg/kg
Mus musculus [18] = assay: Anticonvulsant activity in CF1 mouse assessed as protection against subcutaneous metrazole-induced seizures at 300 mg/kg, ip after 0.5 hrs; format: functional, organism-based; design: dose 300 mg/kg
Mus musculus [19] = assay: Anticonvulsant activity in CF1 mouse assessed as protection against subcutaneous metrazole-induced seizures at 300 mg/kg, ip after 4 hrs; format: functional, organism-based; design: dose 300 mg/kg
Mus musculus [20] = assay: Neurotoxicity in CF1 mouse at 30 mg/kg, ip after 0.5 hrs by rotarod test; format: toxicity, organism-based; design: dose 30 mg/kg, route intraperitoneal; settings: in vivo; method in brief: as §1
Mus musculus [21] = assay: Neurotoxicity in CF1 mouse at 100 mg/kg, ip after 0.5 hrs by rotarod test; format: toxicity, organism-based; design: dose 100 mg/kg, route intraperitoneal; settings: in vivo; method in brief: as §1
Mus musculus [22] = assay: Neurotoxicity in CF1 mouse at 300 mg/kg, ip after 0.5 hrs by rotarod test; format: toxicity, organism-based; design: dose 300 mg/kg, route intraperitoneal; settings: in vivo; method in brief: as §1
Mus musculus [23] = assay: Neurotoxicity in CF1 mouse at 30 mg/kg, ip after 4 hrs by rotarod test; format: toxicity, organism-based; design: dose 30 mg/kg, route intraperitoneal; settings: in vivo; method in brief: as §1

| SMILES | Activity (Mus musculus [1]) | Activity (Mus musculus [2]) | Activity (Mus musculus [3]) | Activity (Mus musculus [4]) | Activity (Mus musculus [5]) | Activity (Mus musculus [6]) | Activity (Mus musculus [7]) | Activity (Mus musculus [8]) | Activity (Mus musculus [9]) | Activity (Mus musculus [10]) | Activity (Mus musculus [11]) | Activity (Mus musculus [12]) | Activity (Mus musculus [14]) | Activity (Mus musculus [15]) | Activity (Mus musculus [17]) | Activity (Mus musculus [18]) | Activity (Mus musculus [19]) | Activity (Mus musculus [20]) | Activity (Mus musculus [22]) | Activity (Mus musculus [23]) | other results |
| --- | --- | --- | --- | --- | --- | --- | --- | --- | --- | --- | --- | --- | --- | --- | --- | --- | --- | --- | --- | --- | --- |
| CCCOc1c(C(=O)N/N=C(\c2ccccc2)c2ccc(Br)s2)sc(C(=O)N/N=C(\c2ccccc2)c2ccc(Br)s2)c1OCCC | Toxic | Non-toxic | inactive | inactive | inactive | inactive | inactive | inactive | inactive | inactive | inactive | inactive | inactive | inactive | inactive | inactive | inactive | Non-toxic | Toxic | Non-toxic | Activity (Mus musculus [13]): inactive; Activity (Mus musculus [16]): inactive; Activity (Mus musculus [21]): Toxic |
| CCCOc1c(C(=O)NN=C(c2ccccc2)c2ccccc2)sc(C(=O)NN=C(c2ccccc2)c2ccccc2)c1OCCC | Non-toxic | Non-toxic | inactive | inactive | inactive | inactive | inactive | inactive | inactive | inactive | inactive | inactive | inactive | inactive | inactive | inactive | inactive | Non-toxic | Non-toxic | Non-toxic | Activity (Mus musculus [13]): inactive; Activity (Mus musculus [16]): inactive |
| CCCOc1c(C(=O)NN=C2CCCCC2)sc(C(=O)NN=C2CCCCC2)c1OCCC | Non-toxic | Non-toxic | inactive | inactive | inactive | inactive | inactive | inactive | inactive | inactive | inactive | inactive | inactive | inactive | inactive | inactive | inactive | Non-toxic | Non-toxic | Non-toxic | Activity (Mus musculus [16]): inactive; Activity (Mus musculus [21]): Non-toxic |
| CCCOc1c(C(=O)N/N=C\c2cc(OC)c(OC)c(OC)c2)sc(C(=O)N/N=C/c2cc(OC)c(OC)c(OC)c2)c1OCCC | Non-toxic | Non-toxic | inactive | inactive | – | – | inactive | inactive | inactive | inactive | inactive | inactive | inactive | inactive | inactive | inactive | inactive | Non-toxic | Non-toxic | Non-toxic | Activity (Mus musculus [13]): inactive; Activity (Mus musculus [21]): Non-toxic |
